In this assay the target is T1, Chromobox protein homolog 7 (Homo sapiens, UniProt O95931).
T1 sequence (O95931 whole entry): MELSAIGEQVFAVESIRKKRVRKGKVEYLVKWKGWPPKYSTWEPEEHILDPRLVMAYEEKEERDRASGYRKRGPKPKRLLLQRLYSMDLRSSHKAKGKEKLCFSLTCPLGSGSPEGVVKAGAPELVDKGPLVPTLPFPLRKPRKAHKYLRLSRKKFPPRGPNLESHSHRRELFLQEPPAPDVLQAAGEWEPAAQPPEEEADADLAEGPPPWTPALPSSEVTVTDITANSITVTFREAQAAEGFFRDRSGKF
Put plainly: Binding affinity to recombinant human N-terminal GST-tagged CBX7 (1 to 62 residues) expressed in Escherichia coli […] by SPR analysis. A digest of the protocol:
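Chromodomain expressed with N-terminal GST tag in E. coli BL21 (IPTG 0.2 mM at OD600 0.6–0.8, 28 C for 6 h), GSTrap purified, tag cleaved by PreScission protease, amine-coupled to CM5 chip at pH 4.0–4.5 (5000–10000 RU). […] Mean ± SD of at least two replicates, each in duplicate.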
In general terms: In SPR one partner is held on a chip, and binding of the other changes the refractive index at the surface.

As a reminder, the Kd is the constant that tells how readily two partners part at equilibrium. Turning to `O=C(Cn1c(=O)oc2ccccc21)N1CCC(N2CCCC2)CC1`, the Kd is 16.2 µM.
